According to publication PMC10527666 (Molecular imaging and biology, 2023):

Columns and labels:
α-synuclein fibrils [1] = molecular target: T1, α-synuclein fibrils (Homo sapiens, UniProt P37840); assay: Competition binding assay against [^3H]BF2846
Outline: (§1)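 Fibrils (α-synuclein 50 nM; Aβ42 100 nM) incubated with 3 nM [³H]BF2846 and varying concentrations of test compound in 50 mM Tris-HCl pH 7.4, 1 h at 37 °C. Nonspecific binding was defined with 0.5 μM unlabeled BF2846, and fibril-free filter blanks were run. Samples were GF/C-filtered, washed with 10 mM Tris/150 mM NaCl and scintillation-counted after 12 h, in triplicate. Ki was obtained by nonlinear regression using radioligand Kd.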

α-synuclein fibrils [2] = molecular target: T1, α-synuclein fibrils; assay: Compound screening, 1-point inhibition of [^3H]BF2846 binding; details: read-out: % Inhibition [^3H]BF-2846
Outline: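 Human α-synuclein (C-terminal intein fusion, expressed in E. coli BL21(DE3), purified, quantified by A280) was fibrillised. Fibrils at 100 nM were incubated with 100 nM test compound and 3 nM [³H]BF2846 in 50 mM Tris-HCl pH 7.4, 1 h at 37 °C, with nonspecific binding defined by 0.5 μM BF2846. Samples were GF/C-filtered and scintillation-counted, in triplicate. Bound radioligand was expressed as % of total binding and tested by one-way ANOVA.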

Aβ42 fibrils = Aβ42 fibrils (Homo sapiens, UniProt P05067); assay: Competition binding assay against [^3H]BF2846
Chain of Aβ42 fibrils (P05067 672-713 limits assumed): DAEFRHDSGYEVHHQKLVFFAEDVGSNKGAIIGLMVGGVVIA
Outline: as §1

Row | Ki (α-synuclein fibrils [1]) [µM] | inhibition at 0.1 µM (α-synuclein fibrils [2]) [%] | Ki (Aβ42 fibrils) [µM] | SMILES
1 | 0.0036 |  |  | COc1ccc(C(=O)Nc2cc(-c3ccc(I)cc3)no2)cc1 [Compound 21, N-(3-(4-iodophenyl)isoxazol-5-yl)-4-methoxybenzamide]
2 | 0.011 | 80 | 0.0361 | COc1ccc(C(=O)Nc2cc(-c3ccc(Br)cc3)no2)cc1 [Compound 15, N-(3-(4-bromophenyl)isoxazol-5-yl)-4-methoxybenzamide]
